Source: ChEMBL document CHEMBL1157001, “Synthesis and antibacterial evaluation of isoxazolinyl oxazolidinones: Search for potent antibacterial” (2009)
Converted amounts (≈) assume the structure as drawn. The source made the active and inactive calls. The rule behind the calls is not given here.

Tests used:
Escherichia coli = assay: Antibacterial activity against Escherichia coli ATCC 9637 after 24 hrs; format: functional, organism-based
Summary of the method: (§1)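 Broth microdilution MIC per NCCLS protocol in Mueller Hinton broth. Strains grown on nutrient agar at 37 °C for 24 h, then suspended in normal saline with 0.05% Tween 20. Inoculum was a McFarland-matched suspension diluted into medium. Compounds were dissolved in DMSO at 1 mg/mL stock and serially twofold diluted, top concentration 50 µg/mL. Plates incubated 35 °C, moist dark chamber, 24 h. MIC read spectrophotometrically.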

Pseudomonas aeruginosa = assay: Antibacterial activity against Pseudomonas aeruginosa ATCC BAA427 after 24 hrs; format: functional, organism-based; summary of the method: as §1
Staphylococcus aureus [1] = assay: Antibacterial activity against floxacin and methicillin-resistant Staphylococcus aureus ATCC 25923 after 24 hrs; format: functional; details: ATCC 25923, 24 h
Staphylococcus aureus [2] = assay: Antibacterial activity against methicillin-resistant Staphylococcus aureus ATCC 70069 after 24 hrs; format: functional; details: ATCC 70069, 24 h
Staphylococcus aureus [3] = assay: Antibacterial activity against […] Staphylococcus aureus ATCC 29213 after 24 hrs; format: functional; details: ATCC 29213, 24 h
Bacillus cereus = assay: Antibacterial activity against Bacillus cereus MTCC 430 after 24 hrs; format: functional; details: MTCC 430, 24 h; summary of the method: as §1
Enterococcus faecalis = assay: Antibacterial activity against Enterococcus faecalis MTCC 439 after 24 hrs; format: functional; details: MTCC 439, 24 h; summary of the method: as §1
Klebsiella pneumoniae = assay: Antibacterial activity against Klebsiella pneumoniae ATCC 27736 after 24 hrs; format: functional; details: ATCC 27736, 24 h; summary of the method: as §1
Streptococcus pyogenes = assay: Antibacterial activity against Streptococcus pyogenes after 24 hrs; format: functional; summary of the method: as §1

| Structure (SMILES) | Activity (Escherichia coli) | Activity (Pseudomonas aeruginosa) | MIC (Staphylococcus aureus [1]) [µM] | MIC (Staphylococcus aureus [2]) [µM] | MIC (Staphylococcus aureus [3]) [µM] | MIC (Bacillus cereus) [µM] | MIC (Enterococcus faecalis) [µM] | MIC (Klebsiella pneumoniae) [µM] | MIC (Streptococcus pyogenes) [µM] |
| --- | --- | --- | --- | --- | --- | --- | --- | --- | --- |
| CC(=O)NC[C@H]1CN(c2ccc(N3CCN(C(=O)C4CC(c5ccc(Cl)c(Cl)c5)=NO4)CC3)c(F)c2)C(=O)O1 (mixture of isomers) | inactive | inactive | 0.329 | 0.329 | 2.7 | 0.156 | 0.329 | 0.329 | 0.329 |
| CC(=O)NC[C@H]1CN(c2ccc(N3CCN(C(=O)C4CC(c5cccc(C(F)(F)F)c5)=NO4)CC3)c(F)c2)C(=O)O1 (mixture of isomers) | inactive | inactive | 1.35 | 1.35 | 2.7 | 1.35 | 1.35 | 2.7 | 1.35 |
| CC(=O)NC[C@H]1CN(c2ccc(N3CCN(C(=O)C4CC(c5ccc(C(F)(F)F)cc5)=NO4)CC3)c(F)c2)C(=O)O1 (mixture of isomers) | inactive | inactive | 0.676 | 0.676 | 2.7 | 0.676 | 0.329 | 0.676 | 0.676 |
| CC(=O)NC[C@H]1CN(c2ccc(N3CCN(C(=O)C4CC(c5ccccc5)=NO4)CC3)c(F)c2)C(=O)O1 (mixture of isomers) | inactive | inactive | 24.6 | 24.6 | 24.6 | 24.6 | 24.6 | 24.6 | 24.6 |
| CC(=O)NC[C@H]1CN(c2ccc(N3CCN(C(=O)C4CC(c5cccs5)=NO4)CC3)c(F)c2)C(=O)O1 (mixture of isomers) | inactive | inactive | 6.06 | 24.3 | 24.3 | 6.06 | 24.3 | 6.06 | 12.1 |
| CC(=O)NC[C@H]1CN(c2ccc(N3CCN(C(=O)C4CC(c5ccsc5)=NO4)CC3)c(F)c2)C(=O)O1 (mixture of isomers) | inactive | inactive | 12.1 | 6.06 | 24.3 | 12.1 | 12.1 | 6.06 | 12.1 |
| CC(=O)NC[C@H]1CN(c2ccc(N3CCN(C(=O)C4CC(c5ccccn5)=NO4)CC3)c(F)c2)C(=O)O1 (mixture of isomers) | inactive | inactive | 0.765 | 1.53 | 1.53 | 0.765 | 0.372 | 0.765 | 0.372 |
| CC(=O)NC[C@H]1CN(c2ccc(N3CCN(C(=O)C4CC(c5ccc(F)cc5)=NO4)CC3)c(F)c2)C(=O)O1 (mixture of isomers) | inactive | inactive | 0.74 | 0.74 | 0.74 | 0.74 | 0.74 | 1.48 | 0.74 |
| CC(=O)NC[C@H]1CN(c2ccc(N3CCN(C(=O)C4CC(c5ccc(Cl)cc5)=NO4)CC3)c(F)c2)C(=O)O1 (mixture of isomers) | inactive | inactive | 0.166 | 0.35 | 2.87 | 0.35 | 0.35 | 0.166 | 0.349 |
| COc1ccc(C2=NOC(C(=O)N3CCN(c4ccc(N5C[C@H](CNC(C)=O)OC5=O)cc4F)CC3)C2)cc1O (mixture of isomers) | inactive | inactive | 0.342 | 0.703 | 0.703 | 0.342 | 0.342 | 0.342 | 0.703 |
| CC(=O)NC[C@H]1CN(c2ccc(N3CCN(C(=O)C4CC(c5ccc6c(c5)OCO6)=NO4)CC3)c(F)c2)C(=O)O1 (mixture of isomers) | inactive | inactive | 0.163 | 0.344 | 2.82 | 0.344 | 0.344 | 0.163 | 0.344 |
| CC(=O)NC[C@H]1CN(c2ccc(N3CCN(C(=O)C4CC(c5ccc(C)cc5)=NO4)CC3)c(F)c2)C(=O)O1 (mixture of isomers) | inactive | inactive | 0.363 | 1.49 | 2.98 | 0.363 | 0.746 | 0.363 | 0.746 |
| CC(=O)NC[C@H]1CN(c2ccc(N3CCN(C(=O)C4CC(c5cccc([N+](=O)[O-])c5)=NO4)CC3)c(F)c2)C(=O)O1 (mixture of isomers) | inactive | inactive | 0.343 | 0.704 | 0.704 | 0.162 | 0.0866 | 0.704 | 0.704 |
| CC(=O)NC[C@H]1CN(c2ccc(N3CCN(C(=O)C4CC(c5ccco5)=NO4)CC3)c(F)c2)C(=O)O1 (mixture of isomers) | inactive | inactive | 0.781 | 1.56 | 6.25 | 1.56 | 0.781 | 1.56 | 0.781 |
| CC(=O)NC[C@H]1CN(c2ccc(N3CCN(C(=O)C4CC(c5ccc(F)c(F)c5)=NO4)CC3)c(F)c2)C(=O)O1 (mixture of isomers) | inactive | inactive | 0.349 | 0.349 | 0.716 | 0.349 | 0.349 | 0.716 | 0.349 |
| CC(=O)NC[C@H]1CN(c2ccc(N3CCOCC3)c(F)c2)C(=O)O1 [LINEZOLID] | – | – | 4.63 (≈ 1.56 µg/mL) | 4.63 (≈ 1.56 µg/mL) | 9.26 (≈ 3.12 µg/mL) | 2.31 (≈ 0.781 µg/mL) | 9.26 (≈ 3.12 µg/mL) | 4.63 (≈ 1.56 µg/mL) | 4.63 (≈ 1.56 µg/mL) |
| CN[C@H](CC(C)C)C(=O)N[C@H]1C(=O)N[C@@H](CC(N)=O)C(=O)N[C@H]2C(=O)N[C@H]3C(=O)N[C@H](C(=O)N[C@H](C(=O)O)c4cc(O)cc(O)c4-c4cc3ccc4O)[C@H](O)c3ccc(c(Cl)c3)Oc3cc2cc(c3O[C@@H]2O[C@H](CO)[C@@H](O)[C@H](O)[C@H]2O[C@H]2C[C@](C)(N)[C@H](O)[C@H](C)O2)Oc2ccc(cc2Cl)[C@H]1O [VANCOMYCIN] | – | – | 0.262 (≈ 0.38 µg/mL) | 4.21 (≈ 6.1 µg/mL) | 1.05 (≈ 1.52 µg/mL) | 0.128 (≈ 0.185 µg/mL) | 0.525 (≈ 0.761 µg/mL) | 0.262 (≈ 0.38 µg/mL) | 0.262 (≈ 0.38 µg/mL) |
